Laboratory results reported in publication PMC5656813 (Arthritis & Rheumatology (Hoboken, N.j.), 2017).

Key:
[1] = test system: RA patients with an inadequate response to MTX; experiment: Study 1; type: in vivo, human
Method in brief: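 Randomized, double-blind, placebo-controlled trial at one site, 36 RA patients. Patients had MTX for ≥6 months and a stable 7.5–25 mg/week dose for ≥4 weeks, continued throughout. Oral capsules for 4 weeks: 200 mg once daily or 100 mg twice daily. ACR20/50/70 responses, DAS28-CRP and ACR core components (pain VAS, HAQ DI) scored as change from baseline. Intent-to-treat population.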

[2] = test system: healthy volunteers; conditions: cited from earlier work
[3] = test system: RA patients with an inadequate response to MTX; experiment: Study 2; type: in vivo, human; conditions: for ACR20 responders at week 4 / ACR50 responders at week 4 / DAS28‐CRP, mean change from baseline at week 4 / EULAR cumulative score, good/moderate, at week 4 / HAQ DI score, mean change from baseline at week 4 / Patient's assessment of pain, mean change from baseline at week 4 / Patient's global assessment of disease activity, mean change from baseline at week 4 / Physician's global assessment of disease activity, mean change from baseline at week 4 / Remission rate (DAS28‐CRP <2.6) at week 4 / SJC66, mean change from baseline at week 4 / Serum CRP, mean change from baseline at week 4 / TJC68, mean change from baseline at week 4: study 2
Method in brief: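 Randomized, double-blind, placebo-controlled dose-ranging trial: 91 RA patients, 19 sites in 4 countries, 1:1:1:1:1 allocation. Patients had MTX for ≥12 weeks and a stable 7.5–25 mg/week dose for ≥4 weeks, continued throughout. Oral capsules once daily at 30, 75, 150 or 300 mg for 4 weeks. Read-outs: ACR responses, DAS28-CRP and HAQ DI change from baseline at week 4. Intent-to-treat population.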

For `O=C(Nc1nc2cccc(-c3ccc(CN4CCS(=O)(=O)CC4)cc3)n2n1)C1CC1` [Filgotinib], the “ACR20 responders at week 4” value ([1]; 100 mg twice daily, study 1) was 11 (91.7) no. (%), the “ACR50 responders at week 4” value ([1]; 100 mg twice daily, study 1) was 4 (33.3) no. (%) and the “DAS28‐CRP, mean change from baseline at week 4” value (“DAS28‐CRP, mean change” below) ([1]; 100 mg twice daily, study 1) was −2.81. The “HAQ DI score, mean change from baseline at week 4” value (shortened to “HAQ DI score, mean change”) ([1]; 100 mg twice daily, study 1) was −0.52, the “Patient's assessment of pain, mean change from baseline at week 4” value ([1]; 100 mg twice daily, study 1) was −29.8 0–10‐cm VAS and the “Patient's global assessment of disease activity, mean change from baseline at week 4” value ([1]; 100 mg twice daily, study 1) was −25.8 0–10‐cm VAS. The “Physician's global assessment of disease activity, mean change from baseline at week 4” value ([1]; 100 mg twice daily, study 1) was −35.0 0–10‐cm VAS, the “Remission rate (DAS28‐CRP <2.6) at week 4” value (“Remission rate” below) ([1]; 100 mg twice daily, study 1) was 3 (25.0) no. (%) and the “SJC66, mean change from baseline at week 4” value (“SJC66, mean change” below) ([1]; 100 mg twice daily, study 1) was −15.4. For the same compound, the “Serum CRP, mean change from baseline at week 4” value (shortened to “Serum CRP, mean change”) ([1]; 100 mg twice daily, study 1) was -13.84 mg/L, the “TJC68, mean change from baseline at week 4” value (“TJC68, mean change” for short) ([1]; 100 mg twice daily, study 1) was −36.3 and the “time to normalization of serum CRP level” value ([1]; 200 mg once daily and 100 mg twice daily, study 1) was at most 1 week. For the same compound, the “ACR20 responders at week 4” value ([1]; 200 mg once daily, study 1) was 9 (75.0) no. (%), the “ACR50 responders at week 4” value ([1]; 200 mg once daily, study 1) was 2 (16.7) no. (%) and the “DAS28‐CRP, mean change” value ([1]; 200 mg once daily, study 1) was −2.23. The “HAQ DI score, mean change” value ([1]; 200 mg once daily, study 1) was −0.57, the “Patient's assessment of pain, mean change from baseline at week 4” value ([1]; 200 mg once daily, study 1) was −24.3 0–10‐cm VAS and the “Patient's global assessment of disease activity, mean change from baseline at week 4” value ([1]; 200 mg once daily, study 1) was −23.8 0–10‐cm VAS. The “Physician's global assessment of disease activity, mean change from baseline at week 4” value ([1]; 200 mg once daily, study 1) was −26.7 0–10‐cm VAS, the “Remission rate” value ([1]; 200 mg once daily, study 1) was 2 (16.7) no. (%) and the “SJC66, mean change” value ([1]; 200 mg once daily, study 1) was −12.8. For the same compound, the “Serum CRP, mean change” value ([1]; 200 mg once daily, study 1) was -35.05 mg/L, the “TJC68, mean change” value ([1]; 200 mg once daily, study 1) was −23.1 and the “patients achieving an ACR20 response” value ([1]; study 1, all filgotinib‐treated patients, end of 4 weeks) was over 83%. For the same compound, the “inhibition of JAK pathways in PD assays” value ([2]; healthy volunteers, daily doses of ≥100 mg) was “Significant inhibition of JAK‐1 pathways but not JAK‐2”, the “tolerability and safety in healthy volunteers” value ([2]; up to 10 days, doses up to 450 mg once daily) was “well tolerated and safe” and the “ACR20 responders at week 4” value ([3]; 30 mg once daily) was 6 (35.3) no. (%). For the same compound, the “ACR50 responders at week 4” value ([3]; 30 mg once daily) was 2 (11.8) no. (%), the “DAS28‐CRP, mean change” value ([3]; 30 mg once daily) was −1.08 and the “EULAR cumulative score, good/moderate, at week 4” value ([3]; 30 mg once daily) was 58.8%. For the same compound, the “HAQ DI score, mean change” value ([3]; 30 mg once daily) was −0.15, the “Patient's assessment of pain, mean change from baseline at week 4” value ([3]; 30 mg once daily) was −7.41 0–10‐cm VAS and the “Patient's global assessment of disease activity, mean change from baseline at week 4” value ([3]; 30 mg once daily) was −11.88 0–10‐cm VAS. The “Physician's global assessment of disease activity, mean change from baseline at week 4” value ([3]; 30 mg once daily) was −9.76 0–10‐cm VAS, the “Remission rate” value ([3]; 30 mg once daily) was 2 (11.8) no. (%) and the “SJC66, mean change” value ([3]; 30 mg once daily) was −6.24. The “Serum CRP, mean change” value ([3]; 30 mg once daily) was -13.28 mg/L, the “TJC68, mean change” value ([3]; 30 mg once daily) was −10.18 and the “ACR20 responders at week 4” value ([3]; 75 mg once daily) was 12 (54.5) no. (%). The “ACR50 responders at week 4” value ([3]; 75 mg once daily) was 6 (27.3) no. (%), the “DAS28‐CRP, mean change” value ([3]; 75 mg once daily) was −1.72 and the “EULAR cumulative score, good/moderate, at week 4” value ([3]; 75 mg once daily) was 68.2%. The “HAQ DI score, mean change” value ([3]; 75 mg once daily) was −0.47, the “Patient's assessment of pain, mean change from baseline at week 4” value ([3]; 75 mg once daily) was −21.27 0–10‐cm VAS and the “Patient's global assessment of disease activity, mean change from baseline at week 4” value ([3]; 75 mg once daily) was −21.00 0–10‐cm VAS. For the same compound, the “Physician's global assessment of disease activity, mean change from baseline at week 4” value ([3]; 75 mg once daily) was −27.09 0–10‐cm VAS, the “Remission rate” value ([3]; 75 mg once daily) was 3 (13.6) no. (%) and the “SJC66, mean change” value ([3]; 75 mg once daily) was −8.42. For the same compound, the “Serum CRP, mean change” value ([3]; 75 mg once daily) was -15.09 mg/L, the “TJC68, mean change” value ([3]; 75 mg once daily) was −13.72 and the “ACR20 responders at week 4” value ([3]; 150 mg once daily) was 6 (40.0) no. (%). The “ACR50 responders at week 4” value ([3]; 150 mg once daily) was 0 no. (%), the “DAS28‐CRP, mean change” value ([3]; 150 mg once daily) was −1.80 and the “EULAR cumulative score, good/moderate, at week 4” value ([3]; 150 mg once daily) was 66.7%. For the same compound, the “HAQ DI score, mean change” value ([3]; 150 mg once daily) was −0.26, the “Patient's assessment of pain, mean change from baseline at week 4” value ([3]; 150 mg once daily) was −14.07 0–10‐cm VAS and the “Patient's global assessment of disease activity, mean change from baseline at week 4” value ([3]; 150 mg once daily) was −12.33 0–10‐cm VAS. The “Physician's global assessment of disease activity, mean change from baseline at week 4” value ([3]; 150 mg once daily) was −24.87 0–10‐cm VAS, the “Remission rate” value ([3]; 150 mg once daily) was 0 no. (%) and the “SJC66, mean change” value ([3]; 150 mg once daily) was −10.52. For the same compound, the “Serum CRP, mean change” value ([3]; 150 mg once daily) was -20.50 mg/L, the “TJC68, mean change” value ([3]; 150 mg once daily) was −14.85 and the “patients achieving remission (DAS28‐CRP <2.6)” value ([3]; 300 mg group, within 4 weeks) was “up to 25%”. The “ACR20 responders at week 4” value ([3]; 300 mg once daily) was 13 (65.0) no. (%), the “ACR50 responders at week 4” value ([3]; 300 mg once daily) was 9 (45.0) no. (%) and the “DAS28‐CRP, mean change” value ([3]; 300 mg once daily) was −2.25. The “EULAR cumulative score, good/moderate, at week 4” value ([3]; 300 mg once daily) was 80.0%, the “HAQ DI score, mean change” value ([3]; 300 mg once daily) was −0.68 and the “Patient's assessment of pain, mean change from baseline at week 4” value ([3]; 300 mg once daily) was −29.85 0–10‐cm VAS. For the same compound, the “Patient's global assessment of disease activity, mean change from baseline at week 4” value ([3]; 300 mg once daily) was −25.85 0–10‐cm VAS, the “Physician's global assessment of disease activity, mean change from baseline at week 4” value ([3]; 300 mg once daily) was −29.20 0–10‐cm VAS and the “Remission rate” value ([3]; 300 mg once daily) was 5 (25.0) no. (%). The “SJC66, mean change” value ([3]; 300 mg once daily) was −8.48, the “Serum CRP, mean change” value ([3]; 300 mg once daily) was -20.98 mg/L and the “TJC68, mean change” value ([3]; 300 mg once daily) was −14.68. The “patients achieving an ACR20 response” value ([3]; study 2, 300 mg, week 4) was 65%.
